This passage reports inhibition and Activity results from ChEMBL document CHEMBL4190213, “Naphthoquinones of Sinningia reitzii and Anti-inflammatory/Antinociceptive Activities of 8-Hydroxydehydrodunnione” (J Nat Prod, 2017).

Calls of active or inactive are those of the source.

The subject of data set [1] is Mus musculus. The data set is described as follows: Antiinflammatory activity in Swiss mouse assessed as inhibition of carrageenan-induced paw edema 30 ng/paw administered as intraplantar injection pretreated for 1 hr followed by carrageenan challenge measured after 1 to 4 hrs. It is filed as functional, organism-based. Put shortly:
(§1)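 Male Swiss mice, 25−35 g, given an intraplantar pretreatment in 0.1% Tween 20 vehicle. The right hind paw then received carrageenan, 300 μg in 50 μL sterile 0.9% saline, given subcutaneously; the contralateral paw received saline only. Paw thickness was read by digital micrometer 1 h before and 1, 2 and 4 h after carrageenan. The result is the thickness difference in μm; mean ± SEM, 5−8 animals.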
On the technique in general: The carrageenan paw model is a standard test of acute inflammation.

Data set [2] has as its system Mus musculus. The data set is described as follows: Antinociceptive activity in dopamine-induced Swiss mouse model of mechanical hyperalgesia at 320 ng/paw administered as intraplantar injection pretreated for 15 mins followed by dopamine challenge after 3 hrs by Von Frey filament assay. It is filed as functional, organism-based. A digest of the protocol: (§2)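 Male Swiss mice received intraplantar pretreatment, vehicle 20 μL of 0.1% Tween 20. After 15 min the right paw was injected with PGE2 (100 ng/paw), dopamine (3 μg/paw) or dbcAMP (5 μg/paw). The 50% mechanical withdrawal threshold was measured by von Frey filaments, up-and-down method, before injection and 3 h after the stimulus; mean ± SEM, 5−8 animals.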

The subject of data set [3] is Mus musculus. The data set is described as follows: Antinociceptive activity in PGE2-induced Swiss mouse model of mechanical hyperalgesia at 320 ng/paw administered as intraplantar injection pretreated for 15 mins followed by PGE2 challenge after 3 hrs by Von Frey filament assay. It is filed as functional, organism-based. A digest of the protocol: as §2
In data set [4] the test system is Mus musculus. The data set is described as follows: Antinociceptive activity in dibutyryl cyclic AMP-induced Swiss mouse model of mechanical hyperalgesia at 320 ng/paw administered as intraplantar injection pretreated for 15 mins followed by dibutyryl cyclic AMP challenge after 3 hrs by Von Frey filament assay. It is filed as functional, organism-based. Put shortly:
as §2

Data set [5] relates to Mus musculus. The data set is described as follows: Toxicity in Swiss mouse assessed as motor impairment at 5 mg/kg, sc incubated for 15 mins measured for 180 secs by rotarod test. It is filed as organism-based. To be noted: in vivo, 0.05 h. A digest of the protocol:
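Male Swiss mice (25−35 g) were preselected for staying at least 60 s on a Rotarod at 22 rpm (one of three trials). Diazepam was given at 5.0 mg/kg s.c. as the positive control. Local intraplantar treatments (15 pg/paw, or 20 μL vehicle of 0.1% Tween 20) were tested 3 h later. The Rotarod task lasted 180 s, n = 6.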
(Falling from the rotarod earlier than controls is read as motor impairment.)

The subject of data set [6] is Mus musculus. The data set is described as follows: Toxicity in Swiss mouse assessed as motor impairment at 15 pg/paw administered as intraplantar injection incubated for 3 hrs measured for 180 secs by rotarod test. Conditions: in vivo, other. In kind it is organism-based. Put shortly: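 Male Swiss mice were preselected for staying at least 60 s on a Rotarod at 22 rpm (one of three trials). They received intraplantar treatment (vehicle 20 μL of 0.1% Tween 20) and were tested on the Rotarod 3 h later for 180 s; mean ± SEM, n = 6.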

The subject of data set [7] is Mus musculus. The data set is described as follows: Antinociceptive activity in dibutyryl cyclic AMP-induced Swiss mouse model of mechanical hyperalgesia at 15 pg/paw administered as intraplantar injection pretreated for 15 mins followed by dibutyryl cyclic AMP challenge after 3 hrs by Von Frey filament assay. It is filed as functional, organism-based. Put shortly: as §2

For data set [8], the system named is Mus musculus. The data set is described as follows: Antinociceptive activity in PGE2-induced Swiss mouse model of mechanical hyperalgesia at 15 pg/paw administered as intraplantar injection pretreated for 15 mins followed by PGE2 challenge after 3 hrs by Von Frey filament assay. In kind it is functional, organism-based. A digest of the protocol:
as §2

The subject of data set [9] is Mus musculus. The data set is described as follows: Antinociceptive activity in dopamine-induced Swiss mouse model of mechanical hyperalgesia at 15 pg/paw administered as intraplantar injection pretreated for 15 mins followed by dopamine challenge after 3 hrs by Von Frey filament assay. It is filed as functional, organism-based. Put shortly: as §2
The species entered for data set [10] is Mus musculus. The data set is described as follows: Antinociceptive activity in Swiss mouse assessed as increase in thermal-stimulus induced paw withdrawal or licking latency at 15 pg/paw after 3 hrs by hot plate method. It is filed as functional, organism-based. A digest of the protocol: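 Male Swiss mice were preselected for a basal latency of 7−15 s on a 55 °C metal platform. They then received intraplantar treatment (vehicle 20 μL of 0.1% Tween 20) and were re-exposed at 3 h. The end point was paw withdrawal or licking, cutoff 30 s. Data are %MPE = (post − basal)/(cutoff − basal) × 100; mean ± SEM, n = 6.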
A general note: Thermal pain tests record how soon the animal reacts.

In data set [11] the test system is Mus musculus. The data set is described as follows: Antinociceptive activity in carrageenan-induced Swiss mouse model of mechanical hyperalgesia administered as intraplantar injection pretreated for 15 mins followed by carrageenan challenge after 3 hrs by Von Frey filament assay. In kind it is functional, organism-based. Put shortly:
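Male Swiss mice were acclimatized 1 h on a wire mesh platform and given a basal von Frey up-and-down test (six measurements, 50% withdrawal threshold). Intraplantar treatment followed, 5−50 pg into the right paw, vehicle 0.1% Tween 20 in saline, 20 μL. After 15 min, carrageenan 300 μg/paw in 20 μL went into the right hindpaw. The threshold was remeasured at 3 h; mean ± SEM, 5−8 animals.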

Data set [12] has as its system Mus musculus. The data set is described as follows: Antiinflammatory activity in Swiss mouse assessed as inhibition of carrageenan-induced paw edema administered as intraplantar injection pretreated for 1 hr followed by carrageenan challenge measured after 1 to 4 hrs. In kind it is functional, organism-based. Put shortly: as §1

Turning to `C[C@@H]1C[C@H]2[C@@H]3CCC4=CC(=O)C=C[C@]4(C)[C@@]3(F)[C@@H](O)C[C@]2(C)[C@@]1(O)C(=O)CO`, the inhibition result with Mus musculus [1] is “Active”.
Regarding `Cc1c(N(C)CS(=O)(=O)O)c(=O)n(-c2ccccc2)n1C`, the result with Mus musculus [2], with Mus musculus [3] and in the data set with Mus musculus [4] was Active.
On to `CN1C(=O)CN=C(c2ccccc2)c2cc(Cl)ccc21` [DIAZEPAM], for which the Activity entry in the data set on Mus musculus [5] is on record as “Toxic”.
For the compound `C=C1OC2=C(C(=O)C(=O)c3c(O)cccc32)C1(C)C`, the Activity result in the data set with Mus musculus [6] is “Non-Toxic”; with Mus musculus [11], “Dose-dependent effect”. Also, the outcome in the data set on Mus musculus [7] and in the data set filed under Mus musculus [10] was inactive. Also, the outcome in the data set with Mus musculus [8] and in the data set with Mus musculus [9] was Active. Further, the inhibition result in the data set with Mus musculus [12] was “Dose-dependent effect”.
